Calls of active or inactive are those of the source. No cut-off for these calls is given here.
Columns and labels:
Oryctolagus cuniculus [1] = experiment: Antiatrial fibrillation activity in methoxamine-sensitised rabbit assessed as increase in atrial effective refractory period at 0.17 mg/kg, iv administered as 15 mins infusion relative to control; format: functional
Summary of the method: (§1)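 Rabbit, iv infusion of compound in DMF (0.17 mg/mL) with a 0.17 mg/kg maintenance dose. AERP was normalized to DMF vehicle, with time counted from the start of the maintenance infusion. Tissues were collected after 30 min. n = 3 rabbits; means ± standard error.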

[2] = Oral bioavailability in rat at 5 mg/kg using crystalline form; format: ADME, organism-based; conditions: in vivo
[3] = Volume of distribution at steady state in cynomolgus monkey at 1 mg/kg, iv or 1 mg/kg, po; format: ADME, organism-based, Macaca fascicularis; conditions: in vivo, read-out: Vdss
Summary of the method: (§2)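 Single-dose PK in mouse and rat (2 mg/kg iv, 5 mg/kg po), cynomolgus monkey (1 mg/kg iv and po) and dog (0.1 mg/kg iv, 1 mg/kg po). Dosing vehicle was 1:4:5 EtOH/propylene glycol/PEG400. Parameters reported: clearance, Vss, half-life, Cmax, Tmax, AUC and oral bioavailability.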

[4] = Plasma concentration in methoxamine-sensitised rabbit at 3 mg/kg, iv administered as 30 mins infusion; format: ADME, organism-based, Oryctolagus cuniculus
[5] = Clearance in rat at 2 mg/kg, iv or 5 mg/kg, po; format: ADME, organism-based; conditions: in vivo
Summary of the method: (§3)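 Single-dose PK study in mouse and rat (2 mg/kg iv, 5 mg/kg po), cynomolgus monkey (1 mg/kg iv and po) and dog (0.1 mg/kg iv, 1 mg/kg po). Dosing vehicle was 1:4:5 EtOH/propylene glycol/PEG400. Clearance, Vss, half-life, Cmax, Tmax, AUC (μM h) and oral %F were derived from plasma levels.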

[6] = Protein binding in rat plasma; format: ADME, cell-free; conditions: read-out: PPB
Oryctolagus cuniculus [7] = experiment: Antiatrial fibrillation activity in methoxamine-sensitised rabbit assessed as plasma concentration required to show increase in atrial effective refractory period at 0.17 mg/kg, iv measured 30 mins post infusion; format: functional, organism-based; summary of the method: as §1
[8] = Tmax in cynomolgus monkey at 1 mg/kg, iv or 1 mg/kg, po; format: ADME, organism-based, Macaca fascicularis; conditions: in vivo; summary of the method: as §2
[9] = Volume of distribution at steady state in mouse at 2 mg/kg, iv or 5 mg/kg, po; format: ADME, organism-based; conditions: in vivo, read-out: Vdss; summary of the method: as §2
[10] = Half life in mouse at 2 mg/kg, iv or 5 mg/kg, po; format: ADME, organism-based; conditions: in vivo; summary of the method: as §3
[11] = Solubility of the compound in pH 1 to 8 solution using crystalline form; format: physicochemical
[12] = Ratio of drug level in Sprague-Dawley rat brain to plasma at 3 mg/kg, iv administered as 10 mins infusion by LC-MS/MS analysis; format: ADME, organism-based; conditions: brain and plasma, read-out: BPR
[13] = Protein binding in human plasma; format: ADME, cell-free; conditions: read-out: PPB
Rhesus monkey = experiment: Drug absorption in monkey famotidine model at 10 mg/kg; format: ADME, organism-based, Macaca mulatta; conditions: in vivo
[14] = Cmax in dog at 0.1 mg/kg, iv or 1 mg/kg, po; format: ADME, organism-based, Canis lupus familiaris; conditions: in vivo; summary of the method: as §3
[15] = Tmax in mouse at 2 mg/kg, iv or 5 mg/kg, po; format: ADME, organism-based; conditions: in vivo; summary of the method: as §2
[16] = Inhibition of calcium channel (unknown origin); set-up: species or system Homo sapiens
Oryctolagus cuniculus [17] = experiment: Antiatrial fibrillation activity in methoxamine-sensitised rabbit assessed as plasma concentration required to show increase in atrial effective refractory period at 0.17 mg/kg, iv administered as 15 mins infusion; format: functional, organism-based; summary of the method: as §1
[18] = Oral bioavailability in mouse at 5 mg/kg; format: ADME, organism-based; conditions: in vivo; summary of the method: as §2
[19] = Tmax in rat at 2 mg/kg, iv or 5 mg/kg, po; format: ADME, organism-based; conditions: in vivo; summary of the method: as §2
Canis familiaris = experiment: Antiarrhythmic activity in mongrel dog heart failure model assessed as reduction in mean number of pacing-induced atrial fibrillation at 0.1 to 0.3 mg/kg, po; format: functional, organism-based; conditions: Canis lupus familiaris
Summary of the method: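 Simultaneous atrio-ventricular pacing dog model of atrial arrhythmia. Compound was given orally at 0.1 or 0.3 mg/kg in 10% EtOH/40% propylene glycol/50% PEG 400. AF inducibility was scored as mean number of AF inductions and total AF duration, with QTc monitored and plasma concentration measured. n = 7 control, 5 (0.1 mg/kg) and 6 (0.3 mg/kg) dogs.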

[20] = Clearance in cynomolgus monkey at 1 mg/kg, iv or 1 mg/kg, po; format: ADME, organism-based, Macaca fascicularis; conditions: in vivo; summary of the method: as §3
[21] = Half life in cynomolgus monkey at 1 mg/kg, iv or 1 mg/kg, po; format: ADME, organism-based, Macaca fascicularis; conditions: in vivo; summary of the method: as §3
[22] = Plasma concentration in methoxamine-sensitised rabbit at 3 mg/kg, iv administered as 10 mins infusion; format: ADME, organism-based, Oryctolagus cuniculus
[23] = Inhibition of sodium channel (unknown origin); set-up: species or system Homo sapiens
[24] = Plasma concentration in methoxamine-sensitised rabbit at 1 mg/kg, iv administered as 30 mins infusion; format: ADME, organism-based, Oryctolagus cuniculus
[25] = AUC in rat at 2 mg/kg, iv or 5 mg/kg, po; format: ADME, organism-based; conditions: in vivo; summary of the method: as §3
[26] = Cmax in mouse at 2 mg/kg, iv or 5 mg/kg, po; format: ADME, organism-based; conditions: in vivo; summary of the method: as §3
[27] = Half life in rat at 2 mg/kg, iv or 5 mg/kg, po; format: ADME, organism-based; conditions: in vivo; summary of the method: as §3
[28] = target: Potassium voltage-gated channel subfamily A member 5 (Homo sapiens, UniProt P22460); experiment: Inhibition of recombinant human Kv1.5 expressed in mouse L929 cells by patch clamp assay; format: cell-based
Summary of the method: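 Whole-cell patch clamp of IKur current in mouse L-929 cells transfected with human KV1.5 and stably expressing the channel.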

Sequence of Potassium voltage-gated channel subfamily A member 5 (P22460 whole entry): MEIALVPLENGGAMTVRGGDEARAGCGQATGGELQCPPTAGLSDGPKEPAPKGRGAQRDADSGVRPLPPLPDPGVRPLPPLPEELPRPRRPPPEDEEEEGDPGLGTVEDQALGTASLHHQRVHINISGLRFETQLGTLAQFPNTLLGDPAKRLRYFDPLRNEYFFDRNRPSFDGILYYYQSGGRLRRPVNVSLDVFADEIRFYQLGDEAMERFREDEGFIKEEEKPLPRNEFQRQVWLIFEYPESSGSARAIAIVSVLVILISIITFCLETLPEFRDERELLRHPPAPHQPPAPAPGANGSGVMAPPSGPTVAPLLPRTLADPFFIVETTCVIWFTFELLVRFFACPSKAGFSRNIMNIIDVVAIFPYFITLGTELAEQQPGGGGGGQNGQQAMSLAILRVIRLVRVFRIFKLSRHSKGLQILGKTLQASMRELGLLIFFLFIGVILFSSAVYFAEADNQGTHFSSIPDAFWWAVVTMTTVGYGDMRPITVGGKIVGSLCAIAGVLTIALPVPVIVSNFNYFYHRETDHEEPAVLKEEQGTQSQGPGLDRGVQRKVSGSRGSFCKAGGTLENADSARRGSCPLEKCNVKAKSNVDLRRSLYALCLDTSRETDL

bioavailability [2]: 35%
Vd [3]: 1.2 L/kg
clearance [5]: 3.3 mL/min/kg
fraction unbound [6]: < 0.01
Tmax [8]: 4.9 h
Vd [9]: 1.8 L/kg
half-life [10]: 120 min
solubility [11]: Soluble
Kp at 10 min [12]: 0.1
fraction unbound [13]: < 0.01
Drug absorption (Rhesus monkey): Active
Cmax [14]: 7.8 µM
Tmax [15]: 30 min
IC50 [16]: > 10 µM
bioavailability [18]: 100%
Tmax [19]: 2.6 h
clearance [20]: 3.2 mL/min/kg
half-life [21]: 276 min
IC50 [23]: > 10 µM
AUC [25]: 49 µM·h
Cmax [26]: 4 µM
half-life [27]: 192 min
IC50 [28]: 46 to 50 nM
Compound: NS(=O)(=O)c1cncc(-c2nc(NCc3ccccn3)c3c(-c4ccccc4)cccc3n2)c1 [BMS-919373]
Activity (Oryctolagus cuniculus [1]): 11%
concentration at 0.5 h [4]: 3.3 µM
Cp (Oryctolagus cuniculus [7]): 0.09 µM
Cp (Oryctolagus cuniculus [17]): 0.16 µM
Activity (Canis familiaris): Active
concentration at 10 min [22]: 2300 nM
concentration at 0.5 h [24]: 1300 nM
